Columns and labels:
Assay type in all cases: functional
[1] = test system: Plasmodium cynomolgi; assay: Radio curative antimalarial activity against Plasmodium cynomolgi in rhesus monkey at 0.75 mg/kg (base/day) peroral dose; cured 0 of 3; conditions: route oral
[2] = test system: Plasmodium cynomolgi; assay: Radio curative antimalarial activity against Plasmodium cynomolgi in rhesus monkey at 0.25 mg/kg (base/day) peroral dose; cured 0 of 3; conditions: route oral
[3] = test system: Mus musculus; assay: Antimalarial activity against Plasmodium berghei in mice (Mus musculus) at 640 mg/kg dose administered subcutaneously; conditions: route subcutaneous
Method in brief: (§1)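 Primary mouse screen: groups of five mice infected with a lethal dose of P. berghei 3 days before drug administration. Drug given subcutaneously, routinely in sesame or peanut oil. Mean survival time compared with infected untreated controls; extension in survival time (ΔMST) taken as antimalarial activity.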

[4] = test system: Mus musculus; assay: Antimalarial activity against Plasmodium berghei in mice (Mus musculus) at 40 mg/kg dose administered subcutaneously; conditions: route subcutaneous; method in brief: as §1
[5] = test system: Mus musculus; assay: Antimalarial activity against Plasmodium berghei in mice (Mus musculus) at 160 mg/kg dose administered subcutaneously; conditions: route subcutaneous; method in brief: as §1
[6] = test system: Plasmodium cynomolgi; assay: Radio curative antimalarial activity against Plasmodium cynomolgi in Rhesus monkey at 0.25 mg/kg (base/day) peroral dose; cured 0 of 3; conditions: route oral
[7] = test system: Mus musculus; assay: Antimalarial activity against Plasmodium berghei in mice (Mus musculus) at 5 mg/kg dose administered subcutaneously; active; conditions: route subcutaneous; method in brief: as §1
[8] = test system: Mus musculus; assay: Antimalarial activity against Plasmodium berghei in mice (Mus musculus) at 640 mg/kg dose administered subcutaneously; toxic; conditions: route subcutaneous; method in brief: as §1
[9] = test system: Mus musculus; assay: Antimalarial activity against Plasmodium berghei in mice (Mus musculus) at 10 mg/kg dose administered subcutaneously; active; conditions: route subcutaneous; method in brief: as §1
[10] = test system: Mus musculus; assay: Antimalarial activity against Plasmodium berghei in mice (Mus musculus) at 160 mg/kg dose administered subcutaneously; toxic; conditions: route subcutaneous; method in brief: as §1
[11] = test system: Mus musculus; assay: Antimalarial activity against Plasmodium berghei in mice (Mus musculus) at 20 mg/kg dose administered subcutaneously; active; conditions: route subcutaneous; method in brief: as §1
[12] = test system: Mus musculus; assay: Antimalarial activity against Plasmodium berghei in mice (Mus musculus) at 40 mg/kg dose administered subcutaneously; active; conditions: route subcutaneous; method in brief: as §1
[13] = test system: Plasmodium cynomolgi; assay: Radio curative antimalarial activity against Plasmodium cynomolgi in rhesus monkey at 0.25 mg/kg (base/day) peroral dose; cured 2 of 4; conditions: route oral
[14] = test system: Plasmodium cynomolgi; assay: Radio curative antimalarial activity against Plasmodium cynomolgi in rhesus monkey at 0.75 mg/kg (base/day) peroral dose;cured 3 of 5; conditions: route oral
[15] = test system: Mus musculus; assay: Antimalarial activity against Plasmodium berghei in mice (Mus musculus) at 20 mg/kg dose administered subcutaneously; conditions: route subcutaneous; method in brief: as §1
[16] = test system: Mus musculus; assay: Antimalarial activity against Plasmodium berghei in mice (Mus musculus) at 40 mg/kg dose administered subcutaneously; active/3 toxic; conditions: route subcutaneous; method in brief: as §1
[17] = test system: Plasmodium cynomolgi; assay: Radio curative antimalarial activity against Plasmodium cynomolgi in rhesus monkey at 0.5 mg/kg (base/day) peroral dose; cured 13 of 14; conditions: route oral
[18] = test system: Plasmodium cynomolgi; assay: Radio curative antimalarial activity against Plasmodium cynomolgi in rhesus monkey at 0.25 mg/kg (base/day) peroral dose; cured 8 of 14; conditions: route oral
[19] = test system: Plasmodium cynomolgi; assay: Radio curative antimalarial activity against Plasmodium cynomolgi in rhesus monkey at 0.75 mg/kg (base/day) peroral dose; cured 1 of 1; conditions: route oral
[20] = test system: Mus musculus; assay: Antimalarial activity against Plasmodium berghei in mice (Mus musculus) at 640 mg/kg dose administered subcutaneously; cure/1toxic; conditions: route subcutaneous; method in brief: as §1
[21] = test system: Mus musculus; assay: Antimalarial activity against Plasmodium berghei in mice (Mus musculus) at 80 mg/kg dose administered subcutaneously; conditions: route subcutaneous; method in brief: as §1
[22] = test system: Mus musculus; assay: Antimalarial activity against Plasmodium berghei in mice (Mus musculus) at 160 mg/kg dose administered subcutaneously; active; conditions: route subcutaneous; method in brief: as §1
[23] = test system: Mus musculus; assay: Antimalarial activity against Plasmodium berghei in mice (Mus musculus) at 320 mg/kg dose administered subcutaneously; active; conditions: route subcutaneous; method in brief: as §1
[24] = test system: Plasmodium cynomolgi; assay: Radio curative antimalarial activity against Plasmodium cynomolgi in rhesus monkey at 0.75 mg/kg (base/day) peroral dose; cured 3 of 3; conditions: route oral
[25] = test system: Plasmodium cynomolgi; assay: Radio curative antimalarial activity against Plasmodium cynomolgi in rhesus monkey at 0.25 mg/kg (base/day) peroral dose; cured 2 of 2; conditions: route oral
[26] = test system: Mus musculus; assay: Antimalarial activity against Plasmodium berghei in mice (Mus musculus) at 20 mg/kg dose administered subcutaneously; active/1 toxic; conditions: route subcutaneous; method in brief: as §1
[27] = test system: Mus musculus; assay: Antimalarial activity against Plasmodium berghei in mice (Mus musculus) at 40 mg/kg dose administered subcutaneously; active/1 toxic; conditions: route subcutaneous; method in brief: as §1
[28] = test system: Plasmodium cynomolgi; assay: Radio curative antimalarial activity against Plasmodium cynomolgi in rhesus monkey at 0.5 mg/kg (base/day) peroral dose; cured 10 of 12; conditions: route oral
[29] = test system: Plasmodium cynomolgi; assay: Radio curative antimalarial activity against Plasmodium cynomolgi in rhesus monkey at 0.75 mg/kg (base/day) peroral dose; cured 4 of 4; conditions: route oral
[30] = test system: Plasmodium cynomolgi; assay: Radio curative antimalarial activity against Plasmodium cynomolgi in rhesus monkey at 0.25 mg/kg (base/day) peroral dose; cured 0 of 2; conditions: route oral
[31] = test system: Mus musculus; assay: Antimalarial activity against Plasmodium berghei in mice (Mus musculus) at 80 mg/kg dose administered subcutaneously; active; conditions: route subcutaneous; method in brief: as §1
[32] = test system: Mus musculus; assay: Antimalarial activity against Plasmodium berghei in mice (Mus musculus) at 320 mg/kg dose administered subcutaneously; toxic; conditions: route subcutaneous; method in brief: as §1
[33] = test system: Plasmodium cynomolgi; assay: Radio curative antimalarial activity against Plasmodium cynomolgi in rhesus monkey at 0.5 mg/kg (base/day) peroral dose; cured 1 of 1; conditions: route oral
[34] = test system: Plasmodium cynomolgi; assay: Radio curative antimalarial activity against Plasmodium cynomolgi in rhesus monkey at 0.25 mg/kg (base/day) peroral dose; cured 5 of 6; conditions: route oral
[35] = test system: Mus musculus; assay: Antimalarial activity against Plasmodium berghei in mice (Mus musculus) at 40 mg/kg dose administered subcutaneously; toxic; conditions: route subcutaneous; method in brief: as §1
[36] = test system: Mus musculus; assay: Antimalarial activity against Plasmodium berghei in mice (Mus musculus) at 20 mg/kg dose administered subcutaneously; active/3 toxic; conditions: route subcutaneous; method in brief: as §1
[37] = test system: Plasmodium cynomolgi; assay: Radio curative antimalarial activity against Plasmodium cynomolgi in rhesus monkey at 0.25 mg/kg (base/day) peroral dose; cured 1 of 4; conditions: route oral
[38] = test system: Mus musculus; assay: Antimalarial activity against Plasmodium berghei in mice (Mus musculus) at 20 mg/kg dose administered subcutaneously; cure and active at 1.25 mg/kg; method in brief: as §1
[39] = test system: Mus musculus; assay: Antimalarial activity against Plasmodium berghei in mice (Mus musculus) at 40 mg/kg dose administered subcutaneously; cure/1 toxic; conditions: route subcutaneous; method in brief: as §1
[40] = test system: Plasmodium cynomolgi; assay: Radio curative antimalarial activity against Plasmodium cynomolgi in rhesus monkey at 0.25 mg/kg (base/day) peroral dose; cured 3 of 4; conditions: route oral
[41] = test system: Mus musculus; assay: Antimalarial activity against Plasmodium berghei in mice (Mus musculus) at 160 mg/kg dose administered subcutaneously; active/1 toxic; conditions: route subcutaneous; method in brief: as §1
[42] = test system: Plasmodium cynomolgi; assay: Radio curative antimalarial activity against Plasmodium cynomolgi in Rhesus monkey at 0.125 mg/kg(base/day) peroral dose; Cured 11 of 13; conditions: route oral
[43] = test system: Mus musculus; assay: Antimalarial activity against Plasmodium berghei in mice (Mus musculus) at 320 mg/kg dose administered subcutaneously; active/4 toxic; conditions: route subcutaneous; method in brief: as §1
[44] = test system: Plasmodium cynomolgi; assay: Radio curative antimalarial activity against Plasmodium cynomolgi in rhesus monkey at 0.0625 mg/kg(base/day) peroral dose; Cured 0 of 5; conditions: route oral
[45] = test system: Plasmodium cynomolgi; assay: Radio curative antimalarial activity against Plasmodium cynomolgi in rhesus monkey at 0.75 mg/kg (base/day) peroral dose; cured 4 of 5; conditions: route oral
[46] = test system: Plasmodium cynomolgi; assay: Radio curative antimalarial activity against Plasmodium cynomolgi in Rhesus monkey at 0.0625 mg/kg(base/day) peroral dose; Cured 0 of 2; conditions: route oral
[47] = test system: Plasmodium cynomolgi; assay: Radio curative antimalarial activity against Plasmodium cynomolgi in rhesus monkey at 0.25 mg/kg (base/day) peroral dose; cured 4 of 4; conditions: route oral
[48] = test system: Plasmodium cynomolgi; assay: Radio curative antimalarial activity against Plasmodium cynomolgi in rhesus monkey at 0.125 mg/kg(base/day) peroral dose; Cured 6 of 10; conditions: route oral
[49] = test system: Plasmodium cynomolgi; assay: Radio curative antimalarial activity against Plasmodium cynomolgi in rhesus monkey at 0.75 mg/kg (base/day) peroral dose; cured 0 of 2; conditions: route oral
[50] = test system: Mus musculus; assay: Antimalarial activity against Plasmodium berghei in mice (Mus musculus) at 320 mg/kg dose administered subcutaneously; active/3 toxic; conditions: route subcutaneous; method in brief: as §1

## CCC(CCCN)Nc1cc2c(c3c(C)ccnc13)OCO2 (stereo not given)
[1]
  Cured animals: 0
[2]
  Cured animals: 0
[3]
  Delta MST: 0.9 days
[4]
  Delta MST: 0.5 days
[5]
  Delta MST: 0.5 days

## CCC(CCCN)Nc1cc2c(c3c(C)ccnc13)OCCO2 (stereo not given)
[1]
  Cured animals: 0
[6]
  Cured animals: 0
[7]
  Delta MST: 7.8 days
[8]
  Delta MST: 5 days
[9]
  Delta MST: 7.6 days
[10]
  Delta MST: 5 days
[11]
  Delta MST: 7.2 days
[12]
  Delta MST: 7.6 days

## COc1cc(NC(C)CCCN)c2nc(C)cc(C)c2c1OC (stereo not given)
[13]
  Cured animals: 2
[14]
  Cured animals: 3
[8]
  Delta MST: 5 days
[10]
  Delta MST: 5 days
[15]
  Delta MST: 4.9 days
[16]
  Delta MST: 6.3 days

## COc1cc(NC(C)CCCN)c2nccc(C)c2c1 (stereo not given)
[17]
  Cured animals: 13
[18]
  Cured animals: 8
[19]
  Cured animals: 1
[20]
  Delta MST: 3 days
[21]
  Delta MST: 5.5 days
[22]
  Delta MST: 9.1 days
[15]
  Delta MST: 3.1 days
[23]
  Delta MST: 10.1 days
[4]
  Delta MST: 4.9 days

## Cc1ccnc2c(NC(C)CCCN)cc3c(c12)OCO3 (stereo not given)
[3]
  Delta MST: 0.3 days
[4]
  Delta MST: 0.1 days
[5]
  Delta MST: 0.1 days

## COc1cc(NCCCCC(C)N)c2nccc(C)c2c1OC (stereo not given)
[24]
  Cured animals: 3
[25]
  Cured animals: 2
[8]
  Delta MST: 5 days
[10]
  Delta MST: 5 days
[26]
  Delta MST: 7.5 days
[27]
  Delta MST: 8.7 days

## COc1cc(NC(C)CCCN)c2ncccc2c1 (stereo not given) [PRIMAQUINE]
[28]
  Cured animals: 10
[29]
  Cured animals: 4
[30]
  Cured animals: 0
[8]
  Delta MST: 5 days
[31]
  Delta MST: 9.4 days
[10]
  Delta MST: 2 days
[32]
  Delta MST: 5 days
[4]
  Delta MST: 5 days

## COc1cc(NCCCC(C)N)c2nccc(C)c2c1OC (stereo not given)
[33]
  Cured animals: 1
[34]
  Cured animals: 5
[35]
  number of mice died of toxicity: 5 mice
[8]
  Delta MST: 5 days
[10]
  Delta MST: 5 days
[36]
  Delta MST: 11.4 days

## COc1cc(NC(C)CCCCN)c2nccc(C)c2c1OC (stereo not given)
[24]
  Cured animals: 3
[37]
  Cured animals: 1
[8]
  Delta MST: 5 days
[10]
  Delta MST: 5 days
[38]
  Delta MST: 3 days
[39]
  number of mice cured: 1 mice

## COc1cc(NC(C)CCCN)c2nccc(C)c2c1OC (stereo not given)
[33]
  Cured animals: 1
[40]
  Cured animals: 3
[8]
  Delta MST: 5 days
[31]
  Delta MST: 8.9 days
[41]
  Delta MST: 9.9 days
[15]
  Delta MST: 5.7 days
[42]
  Cured animals: 11
[43]
  Delta MST: 11.9 days
[12]
  Delta MST: 7.1 days
[44]
  Cured animals: 0

## Cc1ccnc2c(NC(C)CCCN)cc3c(c12)OCCO3 (stereo not given)
[1]
  Cured animals: 0
[2]
  Cured animals: 0
[35]
  number of mice died of toxicity: 5 mice
[7]
  Delta MST: 6.7 days
[8]
  Delta MST: 5 days
[9]
  Delta MST: 8.3 days
[10]
  Delta MST: 5 days
[11]
  Delta MST: 11.1 days

## CCC(CCCN)Nc1cc(OC)c(OC)c2c(C)ccnc12 (stereo not given)
[45]
  Cured animals: 4
[46]
  Cured animals: 0
[47]
  Cured animals: 4
[8]
  Delta MST: 5 days
[10]
  Delta MST: 5 days
[48]
  Cured animals: 6
[4]
  Delta MST: 0.1 days

## COc1cc(NCCCC(C)N)c2ncccc2c1OC (stereo not given)
[49]
  Cured animals: 0
[30]
  Cured animals: 0
[8]
  Delta MST: 5 days
[21]
  Delta MST: 5.1 days
[22]
  Delta MST: 7.3 days
[15]
  Delta MST: 1.3 days
[50]
  Delta MST: 9.9 days
[4]
  Delta MST: 3.1 days
